Only some compounds are listed: those with a hit (about 4.5% of all), similar ones and a draw of the others.
OX1R antag-1: antagonists of human orexin 1 receptor (OX1R); OX1R-expressing cells, FRET antagonist read-out; inhibition, % at 6.6 µM; hit rate 1.8% among 330,000; AID 485270; in the data active = inhibition mostly above about 38%, no sharp cut-off; inactive = mostly below about 40%;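 also: 0% = agonist challenge alone and 100% = reference antagonist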
Target sequence (O43613 whole entry, looked up): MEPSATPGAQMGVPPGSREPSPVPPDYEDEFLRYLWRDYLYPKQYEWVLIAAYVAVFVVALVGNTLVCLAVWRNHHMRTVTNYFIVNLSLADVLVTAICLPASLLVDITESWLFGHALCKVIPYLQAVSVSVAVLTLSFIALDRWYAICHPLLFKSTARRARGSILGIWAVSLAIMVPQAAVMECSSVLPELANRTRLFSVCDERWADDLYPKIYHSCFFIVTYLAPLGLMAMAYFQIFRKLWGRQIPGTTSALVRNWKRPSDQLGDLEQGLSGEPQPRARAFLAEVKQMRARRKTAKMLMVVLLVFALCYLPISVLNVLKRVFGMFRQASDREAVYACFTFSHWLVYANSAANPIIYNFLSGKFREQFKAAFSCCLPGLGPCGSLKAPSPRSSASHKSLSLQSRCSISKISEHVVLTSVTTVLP
OX1R antag-2: blocks the human orexin 1 receptor; hit rate 0.43% among 330,000; CHO/OX1R cells, Fluo-8 calcium fluorescence, orexin A; O43613; inhibition, % at 5 µM; AID 434989;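 active = inhibition above its plate's threshold, mean inhibition of all tested compounds on the plate plus 3 SD, cut at about 37% in these data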;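 also: 0% = orexin A challenge wells and 100% = SB-334867-A antagonist wells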
GPR7 antagonist: human neuropeptides B/W receptor 1 antagonism; P48145; GPR7-expressing cells, fluorescence antagonist assay; inhibition, % at 4.4 µM; hit rate 1.1% among 290,000; in the data active = inhibition above about 16%, passing the limit was not always enough;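 also: cells stimulated with the agonist NPW; 0% = agonist with vehicle and 100% = vehicle without agonist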
Target sequence (P48145 whole entry, looked up): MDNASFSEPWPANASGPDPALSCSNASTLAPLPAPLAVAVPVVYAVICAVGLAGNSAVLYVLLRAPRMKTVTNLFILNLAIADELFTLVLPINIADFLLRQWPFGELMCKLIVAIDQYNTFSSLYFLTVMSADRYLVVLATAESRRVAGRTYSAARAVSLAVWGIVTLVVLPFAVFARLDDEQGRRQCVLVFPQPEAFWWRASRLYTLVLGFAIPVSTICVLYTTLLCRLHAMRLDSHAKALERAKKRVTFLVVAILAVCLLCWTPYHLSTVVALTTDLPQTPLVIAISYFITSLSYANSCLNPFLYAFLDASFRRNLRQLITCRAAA
TAAR1 antagonist: human TAAR1 antagonism; Q96RJ0; AID 624466; inhibition, % at 3 µM; CHO RD-HGA16 TAAR1, Fluo-8 calcium fluorescence, antagonist; hit rate 1.5% among 360,000;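 active = inhibition above a per-plate cutoff, the mean inhibition of test compounds on that plate plus 3 SD, cut at about 49% in these data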;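 also: 0% = DMSO plus EC80 beta-PEA response and 100% = DMSO alone without agonist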
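Test system: RD-HGA16 CHO cells with stable hTAAR1 and Gα16 / Probe or stimulus: EC80 β-phenethylamine stimulus / Times: seeding 17-24 h prior, 75-min 37 °C, 30-min RT dye loading / Detection: Fluo-8 calcium-sensitive fluorescence / Read-out basis: % inhibition scaled between DMSO and EC80 PEA controls / Repeats: singlicate, one well per test compound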
TAAR1 ag: agonists of human TAAR1. Q96RJ0. CHO RD-HGA16 TAAR1, Fluo-8 calcium fluorescence; vehicle wells 0%, saturating PEA agonist 100%. activation, % at 3 µM. hit rate 0.99% among 360,000;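 active = activation above the mean activation of all test compounds in the run plus 3 SD, cut at about 38% in these data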
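System: CHO-derived RD-HGA16 cells with stable Gα16 and human TAAR1 / Times: 17-24 h plating, Fluo-8 75 min 37 °C, 30 min RT / Technique: calcium-sensitive Fluo-8 signal, excitation 470-495, emission 515-575 nm / Measure: % activation relative to PEA EC100 response / Benchmarks: DMSO and PEA EC100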
CHO parental Ca: signal in parental CHO cells, OX1R antagonist counter-screen | parental CHO-K1, ATP-induced calcium, Fluo-8 fluorescence | inhibition, % at 5.6 µM | hit rate 0.63% among 330,000 | AID 463079;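 active = inhibition above that plate's mean sample inhibition plus 3 SD, cut at about 26% in these data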;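 also: 0% = ATP-challenged DMSO wells and 100% = DMSO wells without ATP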
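Material: Parental CHO cells | Reagent: ATP | Compound dosing: Single nominal dose of 5.6 µM per compound | Detection: Intracellular calcium via Fluo-8 no-wash fluorescent dye | Read-out: % inhibition of ATP-induced calcium mobilization | Benchmarks: Low control ATP plus DMSO, high control DMSO only | Replicates: Singlicate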
TAAR1 ag conf: confirmation of human TAAR1 agonists; CHO RD-HGA16 TAAR1, Fluo-8 calcium fluorescence; scaled: DMSO 0%, maximal phenethylamine 100%; hit rate 82% among 2,400; activation, % at 3 µM; shares compounds with TAAR1 ag;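 active = activation above a cutoff set at the run's mean compound activation plus 3 SD, cut at about 39% in these data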
Ga16 nonsel ag: nonselective agonist in parental cells, TAAR1 agonist counter-screen; shares compounds with TAAR1 ag; CHO-Ga16 parental, Fluo-8 calcium fluorescence; normalized to maximal ATP response, DMSO zero; activation, % at 3 µM; hit rate 50% among 2,400; AID 651787;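 active = activation above the run cutoff, the mean activation over all tested wells plus 3 SD, cut at about 12% in these data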;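 also: 0% = DMSO wells and 100% = maximal ATP response on the peak over basal ratio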
TAAR1 desensitize: TAAR1 response desensitization, agonist counter-screen. CHO RD-HGA16 hTAAR1, Fluo-8 calcium, beta-PEA response inhibition. AID 651951. shares compounds with TAAR1 ag. inhibition, % at 3 µM. hit rate 46% among 2,400;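 active = inhibition above the run cutoff, the mean inhibition of all test compounds plus 3 SD, cut at about 49% in these data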;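 also: beta-PEA stimulus applied at its EC80; loss of beta-PEA calcium signal after compound pretreatment read as receptor desensitization; 0% = DMSO with beta-PEA at EC80 and 100% = DMSO alone without agonist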
Ga16 antag count: nonselective Ga16 antagonist in TAAR1 agonist counter-screen. shares compounds with TAAR1 ag. CHO-Ga16 ATP-induced calcium, Fluo-8 fluorescence. inhibition, % at 3 µM. hit rate 39% among 2,400. AID 651952;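 active = inhibition above the plate's mean compound inhibition plus 3 SD, computed per plate, cut at about 22% in these data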;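 also: 0% = EC80 ATP with DMSO and 100% = DMSO wells without ATP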
Active calls of the source: *; x = no result shown.

SMILES	OX1R antag-1	OX1R antag-2	GPR7 antagonist	TAAR1 antagonist	TAAR1 ag	CHO parental Ca	TAAR1 ag conf	Ga16 nonsel ag	TAAR1 desensitize	Ga16 antag count
NC(=O)C1CC(=O)N(c2ccc(OCc3c(Cl)cccc3Cl)cc2)C1 (stereo not drawn)	31.8	5.0	-0.5	-4.5	44.3*	1.4	24.4	15.0*	14.6	20.1
CC(=O)c1sc2nc(SCC(=O)NCCc3ccccc3)[nH]c(=O)c2c1C	4.4	-2.6	-16.6	43.3	89.7*	-10.4	96.8*	19.1*	56.3*	-0.7
O=C(NCC(c1ccco1)N1CCc2ccccc2C1)c1ccc(Br)cc1 (stereo not drawn)	27.2	-17.7	x	19.7	45.4*	-24.0	23.5	2.2	10.9	12.8
CCOCc1nnc(NC(=O)C2c3ccccc3Oc3ccccc32)s1	-1.1	2.2	21.3	22.6	77.0*	6.2	91.1*	54.2*	49.2*	37.1*
Cc1cc(Br)c2nc(-c3ccc(F)cc3)c(Cc3cccc(Cl)c3)n2c1	x	x	x	-5.5	-0.1	x	x	x	x	x
COC(=O)c1ccc2c(=O)n(CCCCCC(=O)NC3CCCCC3)c(=O)[nH]c2c1	x	x	x	12.4	0.1	x	x	x	x	x
COc1cc(C(=O)N2CCCC(c3cc(C(=O)NCc4ccc(F)cc4)no3)C2)cc(OC)c1C (stereo not drawn)	x	x	x	-3.6	-1.7	x	x	x	x	x
CCC(C)N(Cc1ccc(OC)cc1OC)S(=O)(=O)c1cc(Br)ccc1Br (stereo not drawn)	x	x	x	10.9	0.2	x	x	x	x	x
COc1ccc(C(=O)NC(=S)NNC(=O)c2ccncc2)cc1Br	6.1	-1.9	x	14.0	60.4*	1.0	34.8	32.2*	22.5	18.2
Cc1ccc(CNc2ccc([N+](=O)[O-])cc2C(N)=O)cc1	21.0	2.3	x	6.9	6.4	-16.9	x	x	x	x
O=C(OCCN1C(=O)c2cccc3c(N4CCOCC4)ccc(c23)C1=O)c1ccccc1Cl	68.6*	82.2*	0.4	105.0*	128.4*	90.7*	92.6*	94.5*	94.6*	85.6*
O=C(NCCc1ccccc1)C1CCCN(S(=O)(=O)c2cccc3nsnc23)C1 (stereo not drawn)	36.2	-25.1	-17.5	72.4*	96.8*	-30.3	85.3*	5.7	91.0*	14.8
CCn1c(SCC(=O)NCc2ccc3c(c2)OCO3)nnc1-c1cccs1	6.2	7.0	-2.3	9.9	7.0	-13.3	x	x	x	x
CCOC(=O)c1c(-c2cccs2)csc1NC(=O)CN1CCOCC1	34.9	-2.3	1.1	28.2	43.9*	-0.1	30.5	38.2*	28.7	35.3*
COc1ccc(S(=O)(=O)NC(=O)C2(C)CCN2C(=O)C2CCCCC2)cc1OC (stereo not drawn)	x	x	x	-28.2	3.6	x	x	x	x	x
CCOCCCn1c(=S)[nH]c2cc(C(=O)NCCc3ccccc3)ccc2c1=O	16.9	-24.1	-13.1	-9.2	43.8*	-10.0	50.5*	7.4	20.6	10.4
O=C(Nc1nccs1)c1nc[nH]c1C(=O)N1CCc2ccccc2C1	0.2	-21.7	x	81.6*	81.8*	-7.8	103.0*	3.7	94.0*	8.1
CCCN(CCC)Cc1c(C(=O)N/N=C/c2cccs2)nnn1-c1nonc1N	5.7	-33.3	-4.3	-5.7	-3.8	-15.2	x	x	x	x
CCCCC(=O)NC(=S)NNC(=O)c1ccc(OC)cc1	8.0	6.7	-4.3	37.8	85.1*	14.1	98.9*	81.5*	51.5*	44.3*
O=C(NCc1cccc(C(F)(F)F)c1)c1ccc2nc([C@H]3C[C@H](O)[C@@H](CO)O3)[nH]c2c1	x	x	x	-9.1	-0.5	x	x	x	x	x
Cc1ccc(Nc2nc(N)c3ccccc3n2)cc1Cl	13.2	-20.1	-3.1	38.0	49.5*	-8.1	82.5*	24.2*	74.6*	7.9
NC(=O)c1cc(Cl)ccc1OCC(=O)N1CCCc2ccccc21	16.1	-12.2	-5.9	16.8	6.3	-5.5	x	x	x	x
Cc1cc(NC(=O)c2cc(-c3ccccc3C)nc3ccccc23)no1	20.1	-34.7	-11.2	10.2	1.7	-20.0	x	x	x	x
O=C(O)c1cccc(NC(=S)N/N=C/c2ccccc2OCc2cccc(Br)c2)c1	x	x	8.5	-12.0	-0.9	x	x	x	x	x
Cc1ccc(Cl)c2sc(NC(=O)C3=COCCO3)nc12	13.6	-0.4	-1.0	11.1	60.8*	-13.9	12.7	20.1*	10.7	12.6
SMILES	OX1R antag-1	OX1R antag-2	GPR7 antagonist	TAAR1 antagonist	TAAR1 ag	CHO parental Ca	TAAR1 ag conf	Ga16 nonsel ag	TAAR1 desensitize	Ga16 antag count
Cc1cc(NC(=O)CSc2nc(-c3ccco3)cc(C(F)(F)F)n2)no1	30.1	-16.3	0.8	17.8	43.9*	-20.3	-0.6	4.7	3.1	10.9
COc1ccccc1N(CC(=O)NCc1ccco1)C(=O)CCC(=O)Nc1ccccn1	16.3	-20.7	-8.8	1.5	5.0	-12.7	x	x	x	x
NNCCc1ccccc1	15.8	-13.4	0.3	30.0	75.4*	-21.4	93.8*	1.8	76.3*	4.9
COC(=O)[C@]12CCCCC=C1N(Cc1cccc3ccccc13)C(=O)[C@H](CC(=O)NCCc1ccccc1OC)C2	x	x	x	-6.3	45.0*	x	44.4*	-0.9	14.8	19.7
Cc1nonc1C(=O)N/N=C/c1ccncc1	14.5	-10.8	-10.5	-8.8	2.8	-8.2	x	x	x	x
CC(C)Oc1ccc(C(CCNCc2ccc(O)cc2)c2ccccc2)cc1 (stereo not drawn)	x	x	26.4	35.8	70.4*	x	56.8*	28.9*	39.7	35.1*
O=C(N/N=C/c1ccc(O)cc1)c1csc2c1CCCC2	10.2	-4.0	0.6	1.4	1.0	-0.5	x	x	x	x
Cc1cn([C@H]2C[C@H](O)[C@@H](CNCC3=Cc4cc(O)ccc4OC3)O2)c(=O)[nH]c1=O	x	x	x	-8.7	0.7	x	x	x	x	x
O=S(=O)(NC1=NCCCCC1)c1ccc(F)cc1	5.7	-13.9	-13.2	-13.4	2.5	0.2	x	x	x	x
COc1ccccc1CCNC(=O)C(=O)NCC1OCCCN1S(=O)(=O)c1ccc(F)cc1C (stereo not drawn)	47.3	-2.0	-18.4	4.0	57.8*	-18.2	64.2*	3.8	20.5	12.1
Cc1ccc(CCNC(=O)C2CCN(S(=O)(=O)c3cccc4nsnc34)CC2)cc1	21.0	-22.8	-0.6	56.4*	76.8*	-8.9	1.4	3.7	15.7	18.7
O=C(c1[nH]c(C(F)(F)F)nc1-c1ccccc1)N1CCN(c2ccc(C(F)(F)F)cn2)CC1	x	x	x	8.4	2.2	x	x	x	x	x
O=[N+]([O-])c1nccn1CC(O)CCN1CCOCC1 (stereo not drawn)	x	x	x	-17.2	0.6	x	x	x	x	x

Screening results (PubChem BioAssay)
